A selection: hits, their analogues and other compounds. The true share with any hit is near 3%.
iPSC survival up = enhancers of human iPSC single-cell survival; survival enhancement, % at 20 µM; 360,000 compounds, 0.044% hits; hiPSC single-cell survival, ATPlite luminescence; 100% = ROCK inhibitor wells, 0% = DMSO; in the data active = survival enhancement above about 18%;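 note: cells exposed to compounds for 16 hours before the ATP read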
Apaf1 inhib = human Apaf-1 inhibition | O14727 | inhibition, % at 20 µM | reconstituted apoptosome caspase-3 activity, DEVD-Rh110 fluorescence | 330,000 compounds, 0.71% hits; active = inhibition of at least 40% at 20 µM;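 note: plate controls were DMSO wells for no effect and DEVD-CHO caspase inhibitor wells for full effect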
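Medium: Hepes buffer, pH 7.5 / System: biochemical Apaf-1 apoptosome reconstitution / Measured by: Rh110 fluorescence, excitation 480 nm, emission 540 nm / Times: compound with Apaf-1, dATP, procaspase-3 30 min, then 50 min reaction, room temperature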
UBC13 inh = human UBC13 polyubiquitination inhibition. inhibition, % at 20 µM. 330,000 compounds, 0.47% hits. UBC13 polyubiquitin chain formation, TR-FRET. P61088; in the data active = inhibition above about 45%, passing the limit was not always enough
Target sequence (P61088 whole entry, looked up): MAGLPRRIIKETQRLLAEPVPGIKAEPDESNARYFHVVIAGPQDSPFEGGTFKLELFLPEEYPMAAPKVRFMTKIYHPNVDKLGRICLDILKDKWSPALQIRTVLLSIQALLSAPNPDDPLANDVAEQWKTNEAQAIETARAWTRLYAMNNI
beta cell repl = MIN6 beta-cell proliferation induction; proliferation, % at 10 µM; MIN6 cells proliferation, ATPlite luminescence, 48 h; cells starved in 0.2% serum; 100% = growth in 10% serum; AID 2380; 330,000 compounds, 0.29% hits;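 active = compounds whose signal lies at least 3.5 SD above the mean of all wells on their plate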;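 note: 0% = DMSO-treated cells in low-serum medium and 100% = 10% serum control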
Granule exo inh = blocks lytic granule exocytosis. TALL-104 LAMP-1 surface exposure, flow cytometry; cells stimulated with thapsigargin and PMA. 360,000 compounds, 0.66% hits. inhibition, % at 10 µM. AID 651702;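 active = inhibition above about 55%, limit read from the data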
MPTP inh = permeability transition pore inhibition | inhibition, % at 10 µM | 360,000 compounds, 1.4% hits | AID 602449 | isolated mouse mitochondria, Ca2+ swelling absorbance, 30 min;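 active = inhibition of 50% or more, scaled per plate between neutral and stimulator controls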;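 note: 0% = DMSO wells given calcium and 100% = 1 mM EGTA wells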
Rh123 counter = membrane potential counter-screen of mitochondrial pore inhibitors | shares compounds with MPTP inh | isolated mitochondria, Rhodamine 123 fluorescence | inhibition, % at 10 µM | 5,000 compounds, 78% hits | AID 624504; in the data active = inhibition above about 22%;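 note: 0% = DMSO vehicle and 100% = positive control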
An asterisk follows results filed as active; . = not tested or not shown.

SMILES | iPSC survival up | Apaf1 inhib | UBC13 inh | beta cell repl | Granule exo inh | MPTP inh | Rh123 counter
S=C(NCc1ccc(Cl)cc1)Nc1ccncc1 | 0 | 12 | 7 | -8 | 0 | 98* | 103*
C=CCc1cccc(/C=N/NC(=O)C(C)Nc2ccc(C)cc2)c1O (stereo not drawn) | 2 | 23 | 8 | -3 | 0 | 80* | 62*
Nc1ccn([C@@H]2O[C@H](CN=C3NS(=O)(=O)c4ccccc43)[C@@H](O)[C@H]2O)c(=O)n1 | 0 | . | . | . | 1 | 0 | .
COC(=O)c1cc(OC)c(OC)cc1NC(=S)Nc1cccc(Cl)c1 | -2 | 10 | 16 | 0 | -1 | 91* | 110*
Fc1cccc(NC(=S)NNc2c3ccccc3nc3ccccc23)c1 | -1 | . | . | . | 1 | 92* | 46*
N#Cc1ccccc1S(=O)(=O)N1CCN(C(=O)C2CCCCC2)CC1 | -2 | 11 | -14 | -5 | 2 | 0 | .
O=C(NC(=S)Nc1c(Cl)cc(Cl)cc1Cl)c1ccccc1 | -2 | . | . | . | -4 | 2 | .
O=C(/C(=C/c1ccc(Cl)cc1)c1nc2ccccc2[nH]1)c1cccs1 | -5 | 17 | -12 | -5 | 96* | 66* | 75*
CC(C)(C)c1ccc(C(=O)NC(=S)NNC(=O)c2cccs2)cc1 | 2 | . | . | . | 0 | 92* | 29*
CCS(=O)(=O)c1ccc2oc(SCC(=O)c3c(N)n(C4CC4)c(=O)[nH]c3=O)nc2c1 | 0 | -2 | -4 | -2 | 7 | 0 | .
COCCNc1nc(NCC2CCCCC2)c2sc(-c3ccccc3)cc2n1 | -5 | . | . | . | 53 | 70* | 93*
O=c1[nH]c(-c2ccccc2F)nc2c1sc(=S)n2Cc1ccccc1 | -3 | 6 | -17 | -6 | 3 | 66* | 69*
COC(=O)c1ccc(NC(=O)Nc2ccc([N+](=O)[O-])cc2)cc1 | 3 | 19 | -8 | -5 | 7 | 94* | 85*
CCc1ccc2nc(Nc3nc(COC)cc(=O)[nH]3)nc(C)c2c1 | 1 | -6 | 1 | -3 | 1 | -1 | .
C#CCNC(=O)C[C@@H]1C[C@@]2(C(=O)OC)CCCCC=C2N(CCCCCCCC)C1=O | 0 | . | . | . | 0 | -1 | .
Cc1ccc2[nH]cc(S(=O)(=O)c3ccc(C)c(C)c3)c(=O)c2c1 | -1 | 1 | 15 | 0 | -1 | 1 | .
CCOC(=O)N1CCN(S(=O)(=O)c2ccc(C(=O)N(CCN(C)C)c3nc4ccc(CC)cc4s3)cc2)CC1 | -1 | 4 | 13 | -2 | 1 | 0 | .
O=S(=O)(c1ccc(NC(=S)NCCc2ccccc2)cc1)N1CCOCC1 | 1 | 10 | -6 | 2 | 0 | 67* | 85*
CC(NC(=O)c1cc(S(=O)(=O)N2CCCC2)ccc1Cl)c1ccccn1 (stereo not drawn) | 0 | 5 | -5 | -3 | 0 | -1 | .
CCc1ccc2nc3nc(C)cc(C)c3c(N)c2c1 | -1 | -8 | -15 | -4 | 13 | 0 | .
CN(C)Cc1csc(NC(=O)Nc2cccc(Cl)c2)n1 | -2 | . | . | . | -3 | 0 | .
C/C(=N\NC1=NCCN1)c1ccccc1 | 0 | 15 | -6 | -2 | 0 | 2 | .
CC(=O)c1ccc(NC(=S)NCCc2cccc(Cl)c2)cc1 | -1 | 20 | 26 | -5 | 8 | 86* | 95*
CCOc1ccc(S(=O)(=O)/N=C(/Nc2ccc(C)c(S(=O)(=O)N3CCOCC3)c2)c2ccccc2)cc1 | 0 | 18 | 5 | 0 | 2 | -1 | .
O=C(Nc1ccccc1)C1CCCN1S(=O)(=O)c1cccs1 (stereo not drawn) | 0 | 2 | 2 | -2 | -2 | -2 | .
O=C(NNC(=O)c1ccccc1O)c1ccc(Cl)c(S(=O)(=O)N2CCc3ccccc32)c1 | 0 | 12 | -13 | -8 | -2 | 107* | 76*
O=c1[nH]c2cc3c(cc2cc1C(c1nnnn1C1CCCCC1)N1CCSCC1)OCCO3 (stereo not drawn) | 2 | -1 | 17 | 4 | -1 | 63* | -2
